Assay results published in ChEMBL document CHEMBL1127806, “Substrate specificity in short-chain phospholipid analogs at the active site of human synovial phospholipase A2” (J Med Chem, 1994).

How the values were obtained:
[1] = Critical micelle concentration determined from the plots of the fluorescence intensity as a function of compound concentration; format: ADME
Outline: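 Fluorescence of 8-anilino-1-naphthalenesulfonic acid (5 μM) followed as a function of compound concentration. Buffer: 20 mM HEPES pH 7.5 with 2 mM Ca²⁺, no DTNB. cmc read from the intensity-versus-concentration plot.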

[2] = Ratio of catalysis rate (kcat) and Michaelis-Menten constant (Km) of the compound
Outline: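 Recombinant human synovial PLA₂ (baculovirus-expressed, HPLC-purified) at 14 nM in 20 mM HEPES pH 7.5, 2 mM Ca²⁺, 0.8 mM DTNB. Thioester hydrolysis read at 405 nm as thionitrobenzoate (ε 13 600). Initial rates measured at substrate concentrations up to 100 μM. Apparent kcat/KM taken as the slope of rate versus [S] divided by enzyme concentration.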

[3] = Hydrolysis rate of the compound
Outline: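 pH-stat at pH 9, titrated with 1 mM NaOH. Substrate 100 μM in deionized water with 2 mM Ca²⁺, under a nitrogen stream. Started with recombinant human synovial PLA₂ (1.69 nmol, 2.41 μg), purified from baculovirus by reversed-phase HPLC; preliminary set used E. coli-expressed enzyme. Rate recorded for 1 h from base consumption.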

[4] = Hydrolysis turn over determined from the plots of the fluorescence assay quantified by HPLC
Outline: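 Recombinant human synovial PLA2 expressed in E. coli. Turnover of an amine-headgroup (phosphatidylethanolamine) substrate was measured by derivatizing the amine with excess fluorescamine and quantifying the fluorescent derivatives by reversed-phase HPLC. The rate is expressed as nmol·min⁻¹·mg⁻¹ enzyme.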

Row | SMILES | CMC [1] | Ratio [2] | Hydrolysis (nmol min-1 mg-1) [3] | CMC [4] [mM]
1 | CCCCCCC(=O)SC[C@H](COP(=O)([O-])OC)SC(=O)CCCCCC.[Li+] | 0.3 mM | 37700 l s-1 M-1 | – | –
2 | CCCCCC(=O)OC[C@H](COP(=O)(O)OC[C@@H]1CCCN1)OC(=O)CCCCC | 0.8 mM | – | 12 | –
3 | CCCCCC(=O)OC[C@H](COP(=O)(O)OC[C@@H](N)C(=O)O)OC(=O)CCCCC | – | – | < 5 | –
4 | CCCCCC(=O)OC[C@H](COP(=O)(O)OCCN)OC(=O)CCCCC | – | – | 5.3 | 2.3
5 | CCCCCCCC(=O)S[C@H](COCCC)COP(=O)([O-])OC.[Li+] | 1 mM | 1200 l s-1 M-1 | – | –
6 | CCCCCCCC(=O)S[C@H](COCCCCC)COP(=O)([O-])OC.[Li+] | 1.25 mM | 7000 l s-1 M-1 | – | –
7 | CCCCCCCCOC[C@H](COP(=O)(O)OC)SC(=O)CCC | – | 3700 l s-1 M-1 | – | –
8 | CCCCCCCCCC(=O)S[C@H](COCc1ccc(Oc2ccccc2)cc1)COP(=O)([O-])OC.[Li+] | 0.04 mM | 4600 l s-1 M-1 | – | –
9 | CCCCCCCCCC(=O)S[C@H](COCc1ccccc1)COP(=O)([O-])OC.[Li+] | 0.2 mM | 5000 l s-1 M-1 | – | –
10 | CCCC(=O)SC[C@H](COP(=O)([O-])OC)SC(=O)CCC.[Li+] | 2.3 mM | 200 l s-1 M-1 | – | –
11 | CCC(=O)SC[C@H](COP(=O)([O-])OC)SC(=O)CC.[Li+] | >= 3 mM | < 10 l s-1 M-1 | – | –
12 | CCCCCCOC[C@H](COP(=O)(O)OC)SC(=O)c1ccccc1 | – | < 100 l s-1 M-1 | – | –
13 | CCCCCCCC(=O)SC[C@H](COP(=O)([O-])OC)SC(=O)CCCCCCC.[Li+] | 0.03 mM | 408000 l s-1 M-1 | – | –
14 | CC/C=C\CCOC[C@H](COP(=O)([O-])OC)SC(=O)CCCCCCCCC.[Li+] | 0.2 mM | 5900 l s-1 M-1 | – | –
15 | CCCCCC(=O)SC[C@H](COP(=O)(OC)OC)SC(=O)CCCCC | 0.04 mM | < 100 l s-1 M-1 | – | –
16 | CCCOC[C@H](COP(=O)([O-])OC)SC(=O)CCC.[Li+] | 3 mM | < 10 l s-1 M-1 | – | –

Row | SMILES | CMC [1] | Ratio [2] | Hydrolysis (nmol min-1 mg-1) [3] | CMC [4] [mM]
17 | CCCCCC(=O)SC[C@H](COP(=O)([O-])OC)SC(=O)CCCCC.[Li+] | >= 3 mM | 1800 l s-1 M-1 | – | –
18 | CCCCCOC[C@H](COP(=O)(O)OC)SC(=O)CCC | – | < 100 l s-1 M-1 | – | –
19 | CCCCC(=O)SC[C@H](COP(=O)([O-])OC)SC(=O)CCCC.[Li+] | > 9 mM | 870 l s-1 M-1 | – | –
20 | CCCCCCCCCC(=O)S[C@H](COC/C=C/c1ccccc1)COP(=O)([O-])OC.[Li+] | 0.04 mM | 19000 l s-1 M-1 | – | –
21 | CC/C=C/C(=O)S[C@H](COCCCCCC)COP(=O)(O)OC | – | < 100 l s-1 M-1 | – | –
22 | CCCCCC(=O)OC[C@H](COP(=O)(O)OC)OC(=O)CCCCC | – | – | < 5 | –
23 | CCCCCCCCOC[C@H](COP(=O)([O-])OC)SC(=O)CCCCCCC.[Li+] | 0.13 mM | 12000 l s-1 M-1 | – | –
24 | CCCCCCOC[C@H](COP(=O)(O)OC)SC(=O)CCc1ccccc1 | – | 160 l s-1 M-1 | – | –
25 | CCCCCC(=O)OC[C@H](COP(=O)(O)OC[C@H]1CCCN1)OC(=O)CCCCC | 0.5 mM | – | 13 | –
26 | CCCCCCCCC(=O)SC[C@H](COP(=O)([O-])OC)SC(=O)CCCCCCCC.[Li+] | < 0.03 mM | 541000 l s-1 M-1 | – | –
27 | CCCCCC(=O)OC[C@H](COP(=O)(O)O[C@@H](C)[C@@H](N)C(=O)O)OC(=O)CCCCC | – | – | < 5 | –
28 | CCCCCCCCCC(=O)S[C@H](COCc1ccc(-c2ccccc2)cc1)COP(=O)([O-])OC.[Li+] | 0.1 mM | 2500 l s-1 M-1 | – | –
29 | CCCCCCCCCC(=O)S[C@H](COCCC(C)(C)C)COP(=O)([O-])OC.[Li+] | 0.4 mM | 627 l s-1 M-1 | – | –
30 | CCCCCCOC[C@H](COP(=O)(O)OC)SC(=O)CCC(C)C | – | < 100 l s-1 M-1 | – | –
31 | CCCCCC(=O)OC[C@H](COP(=O)(O)OCCO)OC(=O)CCCCC | – | – | < 5 | –
